Values after ≈ are worked out from the molar mass of the structure shown. Structures can show the parent of a compound that is named as a salt. Where two headings read alike, the source gives them in different places.
Tests used:
hSULT2A1-DHEAS complex = molecular target: T1, hSULT2A1-DHEAS complex (Homo sapiens, UniProt Q06520); assay type: binding; settings: for Kd: enzyme pretreated with 80 μM (0.08 mM) DHEAS
T1 sequence (Q06520 1-285): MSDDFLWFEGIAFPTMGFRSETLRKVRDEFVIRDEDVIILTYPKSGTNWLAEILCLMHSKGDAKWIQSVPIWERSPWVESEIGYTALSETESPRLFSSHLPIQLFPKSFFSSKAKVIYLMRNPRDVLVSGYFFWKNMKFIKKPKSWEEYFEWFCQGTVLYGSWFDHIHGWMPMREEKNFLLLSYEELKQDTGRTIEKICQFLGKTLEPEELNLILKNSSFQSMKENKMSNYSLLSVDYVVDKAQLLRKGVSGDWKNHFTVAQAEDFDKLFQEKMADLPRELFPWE
Method in brief: (§1)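 Purified recombinant hSULT2A1 at 25 nM (dimer basis) was equilibrated 15 min, then pretreated with 80 μM DHEA or 80 μM DHEAS. Test ligand (1.0–300 μM) was added stepwise with stirring at 37 ± 2 °C, and intrinsic tryptophan fluorescence was read after each addition. Data were fitted to a two-site Adair model, with Kd taken as the reciprocal association constants. Triplicates, mean ± SD.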

hSULT2A1 [1] = molecular target: T2, hSULT2A1 (Homo sapiens, UniProt Q06520); assay: Kinetics of DHEA sulfation catalyzed by recombinant hSULT2A1; assay type: biochemical; settings: for substrate inhibition by PAPS: 1.0-300 μM PAPS; for substrate inhibition by DHEA: 0.1-2.0 μM DHEA
T2 sequence (Q06520 1-285): T1 sequence (Q06520 1-285)

hSULT2A1 [2] = molecular target: T2, hSULT2A1; settings: sulfation of pregnenolone; cited from earlier work
hSULT2A1 [3] = molecular target: T2, hSULT2A1; assay: Ligand binding to ligand-free hSULT2A1 by intrinsic tryptophan fluorescence; settings: read-out: dissociation constant (hyperbolic single site); ligand-free enzyme, pH 7.0, 37 °C
hSULT2A1-PAP complex = molecular target: T3, hSULT2A1-PAP complex (Homo sapiens, UniProt Q06520); assay: Ligand binding to the hSULT2A1-PAP complex by intrinsic tryptophan fluorescence
T3 sequence (Q06520 1-285): T1 sequence (Q06520 1-285)

hSULT2A1-DHEA complex = molecular target: T4, hSULT2A1-DHEA complex (Homo sapiens, UniProt Q06520); assay: Ligand binding to the hSULT2A1-DHEA complex by intrinsic tryptophan fluorescence; settings: read-out: Kd2(app); enzyme pretreated with 80 μM (0.08 mM) DHEA
T4 sequence (Q06520 1-285): T1 sequence (Q06520 1-285)
Method in brief: as §1

[4] = Determination of DHEA solubility by light scattering; assay type: physicochemical; settings: potassium phosphate buffer, pH 7, aqueous buffer
[5] = read-out: Kd2(app), in the presence of 100 μM (0.1 mM) PAP
[6] = 0.25-20 μM DHEA, 200 μM PAPS, pH 7.0, 37 °C, substrate inhibition equation

Nc1ncnc2c1ncn2[C@@H]1O[C@H](COP(=O)(O)OS(=O)(=O)O)[C@@H](OP(=O)(O)O)[C@H]1O [PAPS, 3′-phosphoadenosine 5′-phosphosulfate]
Kd2(app) relative to Kd1(app) (hSULT2A1-DHEAS complex; enzyme pretreated with 80 μM DHEAS): over 200 fold
Kd (hSULT2A1-DHEAS complex; read-out: Kd1(app)): 1.3 ± 0.4 µM
Kd (hSULT2A1-DHEAS complex; read-out: Kd2(app)): 315 ± 27 µM
substrate inhibition by PAPS (hSULT2A1 [1]; 80 μM DHEA): significant substrate inhibition
substrate inhibition by PAPS (hSULT2A1 [1]; DHEA 0.1 μM - 2.0 μM): no indication that PAPS displayed substrate inhibition
substrate inhibition by PAPS (hSULT2A1 [1]; DHEA 5.0 μM or 20 μM): did not exhibit substrate inhibition

CC(=O)[C@H]1CC[C@H]2[C@@H]3CC=C4C[C@@H](O)CC[C@]4(C)[C@H]3CC[C@]12C [pregnenolone]
catalytic efficiency (kcat/Km) with hSULT2A1 relative to hSULT2B1 and hSULT2B2 (hSULT2A1 [2]): 3-8 fold

C[C@]12CC[C@H](OS(=O)(=O)O)CC1=CC[C@@H]1[C@@H]2CC[C@]2(C)C(=O)CC[C@@H]12 [DHEAS, dehydroepiandrosterone sulfate]
Kd (hSULT2A1 [3]): 7.2 ± 0.3 µM
Kd (hSULT2A1-PAP complex; read-out: Kd1(app), in the presence of 100 μM (0.1 mM) PAP): 3.3 ± 0.2 µM
Kd (hSULT2A1-PAP complex; [5]): 3.3 ± 0.2 µM
Kd (hSULT2A1-PAP complex; read-out: Kd(app) (hyperbolic single site), in the presence of 100 μM PAP): 3.3 ± 0.2 µM

Nc1ncnc2c1ncn2[C@@H]1O[C@H](COP(=O)(O)O)[C@@H](OP(=O)(O)O)[C@H]1O [PAP, adenosine 3′,5′-diphosphate]
Kd (hSULT2A1-DHEAS complex; read-out: Kd2(app)): 415 ± 75 µM
Kd (hSULT2A1-DHEA complex): 243 ± 27 µM

C[C@]12CC[C@H](O)CC1=CC[C@@H]1[C@@H]2CC[C@]2(C)C(=O)CC[C@@H]12 [DHEA, dehydroepiandrosterone (5-androsten-3β-ol-17-one)]
solubility [4]: 80 µM (≈ 23.1 µg/mL)
Kd (hSULT2A1-PAP complex; [5]): 22 ± 3.2 µM
substrate inhibition by DHEA (hSULT2A1 [1]; intermediate PAPS 5.0 – 60 μM): substrate inhibition was observed
substrate inhibition by DHEA (hSULT2A1 [1]; lowest (1.0 μM) and highest (100 and 300 μM) PAPS): substrate inhibition was not evident
Kis (substrate inhibition constant) (hSULT2A1 [1]; [6]): 8 ± 3 µM
Km (hSULT2A1 [1]; [6]): 0.8 ± 0.3 µM
Vmax (hSULT2A1 [1]; [6]): 245 ± 40 nmol/min/mg
